This passage reports IC50 and inhibition results from ChEMBL document CHEMBL1123269, “Synthesis and antitumor activity of certain 3-beta-D-ribofuranosyl-1,2,4-triazolo[3,4-f]-1,2,4-triazines related to formycin prepared via ring closure of a 1,2,4-triazine precursor” (1986).

Holding throughout (assay type): functional
Experiment [1] is described as follows: Concentration that produced 50% inhibition of WIL2 leukemia tumor cell growth was determined. The note with it: Homo sapiens, read-out: ID50 (the source's name). The procedure, abridged:
(§1)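 WIL2 human B-lymphoblastic leukemia cells were kept mycoplasma-free in suspension culture in RPMI-1640 with 10% fetal bovine serum and 20 mM Hepes. Triplicate wells held 5 × 10⁴ cells/mL and compound at 0.1–100 μM final (0.5-log dilutions), for 72 h at 37 °C in 5% CO₂. Coulter cell counts gave growth as % of untreated or Me₂SO-matched controls. ID₅₀ came from the concentration plot.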

In experiment [2] the test system is CCRF-CEM. As to the kind of experiment: Concentration that produced 50% inhibition of CCRF-CEM leukemia tumor cell growth was determined. As to conditions: Homo sapiens, read-out: ID50 (the source's name). A digest of the protocol: (§2)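 Assay in CCRF-CEM human T-lymphoblastic leukemia cells (mycoplasma-free; suspension in RPMI-1640, 10% fetal bovine serum, 20 mM Hepes). Seeded at 5 × 10⁴ cells/mL with compound at 0.1–100 μM final in 0.5-log steps, triplicate, for 92 h at 37 °C in humidified 5% CO₂. Electronic cell count gave growth as % of control (Me₂SO-matched where relevant). ID₅₀ was taken from the plot.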

For experiment [3], the system named is L1210. As to the kind of experiment: Concentration that produced 50% inhibition of L1210 leukemia tumor cell growth was determined. The note with it: Mus musculus, read-out: ID50 (the source's name). A digest of the protocol:
(§3)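 L1210 murine lymphocytic leukemia cells, mycoplasma-free, grown in suspension in RPMI-1640 with 10% fetal bovine serum and 20 mM Hepes. Inoculum 5 × 10⁴ cells/mL with compound at 0.1–100 μM final (0.5-log steps), in triplicate. Incubated 48 h at 37 °C, humidified 5% CO₂. Growth was measured by Coulter count as % of untreated control, or of a matched Me₂SO control. ID₅₀ was read from the %-control vs concentration plot.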

The subject of experiment [4] is CCRF-CEM. The experiment in a line: Concentration that produced 50% inhibition of CCRF-CEM leukemia tumor cell growth was determined at 100 uM. As to conditions: Homo sapiens. The procedure, abridged:
as §2

The test system of experiment [5] is L1210. The experiment in a line: Concentration that produced 50% inhibition of L1210 leukemia tumor cell growth was determined at 100 uM. As to conditions: Mus musculus. A digest of the protocol: as §3
Experiment [6] can be described thus: Concentration that produced 50% inhibition of WIL2 leukemia tumor cell growth was determined at 100 uM. As to conditions: Homo sapiens. The procedure, abridged:
as §1

With `Nc1ncnn2c([C@@H]3O[C@H](CO)[C@@H](O)[C@H]3O)nnc12`, the IC50 in experiment [1] turned out to be 7.3 µM; in the experiment with CCRF-CEM [2], 5 µM; with L1210 [3] it was 6.3 µM.

On to `Nc1nn2c([C@@H]3O[C@H](CO)[C@@H](O)[C@H]3O)nnc2c(=O)[nH]1`, for which the values for the inhibition at 100 µM (in the experiment with CCRF-CEM [4]; in the experiment with L1210 [5]; in experiment [6]) were 30%, 47% and 35%, respectively.

In the case of `O=C1N=CN=C2C([C@@H]3O[C@H](CO)[C@@H](O)[C@H]3O)=NNC12` (stereo partly drawn), the IC50 was 7.5 µM in experiment [1], 8.4 µM with CCRF-CEM [2] and 31.6 µM in the experiment with L1210 [3].

For `Nc1ncnc2c([C@@H]3O[C@H](CO)[C@@H](O)[C@H]3O)[nH]nc12` [FORMYCIN], the results for the IC50 (in experiment [1]; in the experiment on CCRF-CEM [2]; with L1210 [3]) were 6.2 µM, 6.1 µM and 27.6 µM, respectively.

Consider `Nc1nn2c([C@@H]3O[C@H](CO)[C@@H](O)[C@H]3O)nnc2c(=S)[nH]1`, for which the IC50 in the experiment with CCRF-CEM [2] turned out to be 67 µM.

In the case of `O=c1[nH]cnn2c([C@@H]3O[C@H](CO)[C@@H](O)[C@H]3O)nnc12`, the results for the IC50 (in experiment [1]; in the experiment with L1210 [3]) were 15 µM and 7 µM, respectively.

Take `Nc1nc(N)c2nnc([C@@H]3O[C@H](CO)[C@@H](O)[C@H]3O)n2n1`: the IC50 in experiment [1] is 45.8 µM; in the experiment on CCRF-CEM [2], 44.7 µM; in the experiment on L1210 [3], 16.3 µM.
